Screening results from PubChem.
A selection: hits, their analogues and other compounds. The true share with any hit is near 1.8%.
Hck Nef HTS = inhibitors of human Hck kinase activated by Nef. 220,000 tested, 0.68% active. inhibition, % at 20 µM. Recombinant Hck-YEEI plus Nef, Z-Lyte FRET kinase assay. P08631;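 active = Hck-Nef kinase inhibition above about 50%, limit read from the data; inactive = inhibition below that limit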;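 also: 0% = DMSO with Hck plus Nef and 100% = Hck alone without Nef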
RanGTP-Impb inh = inhibitors of RanGTP-importin-beta interaction, primary screen, biochemical, FRET, CFP-Ran, YFP-importin-beta, homogeneous | 300,000 tested, 1.1% active | inhibition, % (no concentration beside the values) | cell-free CFP-Ran/YFP-importin-beta FRET ratio;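 active = more than half of the replicate wells show a fall in the fluorescence ratio signal beyond about 16%, limit read from the data, passing the limit was not always enough; inconclusive = exactly half of the replicate wells pass the set limit; inactive = fewer than half of replicates pass the limit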;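 also: 0% = DMSO wells and 100% = Ran loaded with GDP instead of GTP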
Runt-SMMHC FRET = blocks binding of human RUNX1 Runt domain to CBFb-SMMHC; AID 1434; Q01196+Q13951; Cerulean-Runt/Venus-CBFb-SMMHC FRET ratio 530/480, 1 h; 220,000 tested, 0.74% active; inhibition, % at 20 µM;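 active = mean inhibition across duplicate retests at 20 µM reaching about 50%, limit read from the data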;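 also: 0% = DMSO wells and 100% = wells with excess untagged CBFb-SMMHC; inhibitors lower the FRET ratio by blocking Runt binding to CBFb-SMMHC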
Runt-CBFb FRET = Runt domain-CBFb interaction inhibition; Cerulean-Runt/Venus-CBFb FRET ratio 530/480, 1 h; inhibition, % at 20 µM; 220,000 tested, 0.46% active;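 active = inhibition over about 50% at 20 µM in the single-dose screen, limit read from the data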;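 also: 0% = DMSO wells and 100% = excess unlabeled CBFb competitor control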
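test system = Cerulean-Runt domain fusion protein, energy donor | probe or stimulus = Venus-CBFb binding partner, 100 nM | incubation = two 1 h room-temperature incubations shielded from light | detection = fluorescence energy transfer, 422 nm excitation, 530/480 nm emission | measure = loss of energy transfer signal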
Starred values were filed as active, the others as inactive; u = inconclusive; x = not tested or not shown.

SMILES | Hck Nef HTS | RanGTP-Impb inh | Runt-SMMHC FRET | Runt-CBFb FRET
NNC(=S)Nc1ccc(C(F)(F)F)cc1Cl | 5 | -1 | -2 | 4
COC(=O)c1c(NC(=O)c2ccco2)sc2c1CCN(C(C)C)C2 | x | 54* | x | x
Fc1cccc(NC(=S)NNc2c3ccccc3nc3ccccc23)c1 | 43 | -1 | 87* | 88*
C[C@H](N)C(=O)OCc1ccc([N+](=O)[O-])cc1 | 2 | 1 | -2 | -2
COCCNc1c2c(c(C#N)c3nc4ccccc4n13)CCCC2 | 25 | 21* | 75* | 36
Cc1ccccc1/C=C1\SC(=S)N(/N=C/c2cc([N+](=O)[O-])ccc2O)C1=O | 26 | 0 | 1 | 5
Cc1cc(=O)nc2c3ccccc3n(CC(=O)NCCC3=CCCCC3)n12 | x | -2 | x | x
O=C(Nc1nc2c(s1)CN(Cc1ccccc1)CC2)c1cccc(S(=O)(=O)N2CCc3ccccc32)c1 | 5 | 140* | -3 | -6
COCCNC(=O)C(NC(=O)C1CCC(C)CC1)C(C)C (configuration not stated) | -14 | -3 | 0 | 1
CCC1CCC/C1=N\NC(=O)c1ccccc1C (configuration not stated) | x | 4 | x | x
COc1ccc(CN2CCNC(=O)C2CC(=O)N2CCCN(C(C)=O)CC2)cc1OC (configuration not stated) | x | 6 | x | x
CCOC(=O)C1=C(O)/C(=C/c2cn(CC(=O)N3CCCC3)c3ccccc23)SC1=Nc1ccccc1 | 10 | 0 | 83* | 21
CCS(=O)(=O)N1Cc2ccccc2CC1C(=O)Nc1ccc(F)cc1 (configuration not stated) | -2 | 1 | 80* | 2
CC1(C)N([O-])c2cc([N+](=O)[O-])ccc2[N+]1=O | -122 | x | 85* | 63*
Cc1nn(Cc2cccc(C(=O)N3CCCC(C)C3)c2)c(C)c1[N+](=O)[O-] (configuration not stated) | 4 | -1 | 4 | 0
O=c1nc(N2CCCC2)nc(N2CCCC2)[nH]1 | x | -3 | x | x
O=C(OCC(=O)N1CCN(C(=O)c2ccco2)CC1)c1cc(-c2ccco2)nc2ccccc12 | 6 | -4 | -11 | 3
COC(=O)C1=CN(Cc2ccccc2)C=C(C(=O)OC)C1c1ccc(OC)c(OC)c1 | x | 3 | x | x
N=c1c(C(=O)NCC2CCCO2)cc2c(=O)n3ccccc3nc2n1Cc1ccccc1Cl (configuration not stated) | x | 188* | x | x
COc1ccc2[nH]c3c(NCCC4=CCCCC4)ncnc3c2c1 | 92* | 2 | -2 | x
CCCn1c(=N)c(C(=O)NCC2CCCO2)cc2c(=O)n3cccc(C)c3nc21 (configuration not stated) | 192* | 184* | 38 | 12
O=C(Nc1ccc(Cl)cc1)Nc1nnc(-c2ccncc2)s1 | 12 | 0 | -5 | -3
O=c1oc2ccc3ccccc3c2cc1-c1nnc(-c2ccccc2)o1 | 2 | 122* | 39 | 76*
COc1ccc2nc(N3CCCC3)c(C#N)cc2c1 | 2 | 1 | x | 60*
Cc1ccc(-c2cc(C(F)(F)F)n3ncc(C(=O)NCc4ccco4)c3n2)cc1 | 23 | 3 | -11 | -1
SMILES | Hck Nef HTS | RanGTP-Impb inh | Runt-SMMHC FRET | Runt-CBFb FRET
O=C(Nc1nnc(/C=C/c2ccccc2)s1)c1ccco1 | 23 | 0 | 15 | 3
CC(OC(=O)c1ccc(Cl)c(S(=O)(=O)N2CCOCC2)c1)C(=O)Nc1ccc(S(N)(=O)=O)cc1 (configuration not stated) | x | 2 | x | x
CCCCNc1cc(NC(C)=O)cc2cc(OC)c(OC)cc12 | 6 | 21* | 0 | 4
N=c1oc2cc(O)ccc2cc1C(=O)Nc1nc2ccccc2s1 | 81* | 136* | 63* | 19
NC(=O)C(c1ccccc1)c1ccc(C(=O)c2ccccc2)cc1 (configuration not stated) | x | 1 | x | x
CC(=O)Nc1nnc(SCC(=O)N2C(C)CCCC2C)s1 (configuration not stated) | x | 0 | x | x
COc1ccc(C2/C(=C(/O)c3ccc(Br)cc3)C(=O)C(=O)N2C)cc1 (configuration not stated) | x | 4 | x | x
CC(=O)c1cc(CN2CCN(C(C)C)C(CCO)C2)cs1 (configuration not stated) | 7 | 1 | 0 | 0
c1ccc(-c2cn3nc4c(nc3n2)CCCC4)cc1 | 9 | 83* | -4 | 2
N#C/C(=C\c1c(N2CCCCCC2)nc2ccccn2c1=O)C(=O)NC1CCS(=O)(=O)C1 (configuration not stated) | 6 | 0 | 82* | 4
CN1C(=O)N(C)c2ccc(Br)c3cccc1c23 | x | 4 | x | x
Cc1ccc2nc3c(cc(C(=O)NCCc4ccccc4)c(=N)n3CCN3CCOCC3)c(=O)n2c1 | x | 159* | x | x
